Active and inactive are the calls of the source. The rule behind the calls is not given here.
Experiments:
Rattus norvegicus [1] = species on record: Rattus norvegicus; test: DA agonist induced behavior was charecterised by increased locomotion, sniffing and licking.++ indicates high intensity of behavioral effect; format: functional, organism-based
How it was run: (§1)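 Male Sprague-Dawley rats (200-300 g) given reserpine 5 mg/kg sc in the neck 18 h before testing. The test compound, in 0.9% saline, was given sc in the neck (n = 4-5). Rats were placed singly in photocell motility meters right after dosing. Counts were recorded over 30 min, alongside gross behavioural observation of 5-HT and DA signs. Statistics: ANOVA with Fischer's PLSD versus reserpine controls.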

Rattus norvegicus [2] = test: Effective dose for half-maximal decrease in the accumulation of 5-hydroxytryptophan (5-HTP) in reserpinized rat brain striatal area by po administration; Inactive; format: functional, organism-based
How it was run: (§2)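 Male Sprague-Dawley rats (200-300 g) got reserpine 5 mg/kg sc 18 h before. The test drug (saline) was given sc or po (po rats fasted 18 h), with NSD 1015, 30 min before decapitation. DOPA and 5-HTP in limbic, striatal and hemispheral tissue were measured by HPLC-ED. ED50 (half-maximal decrease) was taken from 4-6-dose curves, with deviation estimated graphically from SEM.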

[3] = molecular target: T1, Dopamine receptor (Rattus norvegicus) (UniProt P25115+P19020+P30729+P18901+P61169); test: Effective dose for half-maximal decrease in the accumulation of DOPA in reserpinized rat brain striatal area by sc administration; Inactive; format: functional, organism-based; how it was run: as §2
[4] = molecular target: T1, Dopamine receptor (Rattus norvegicus); test: Effective dose for half-maximal decrease in the accumulation of DOPA in reserpinized rat brain hemispheral area by po administration; format: functional, organism-based; how it was run: as §2
[5] = molecular target: T1, Dopamine receptor (Rattus norvegicus); test: Effective dose for half-maximal decrease in the accumulation of DOPA in reserpinized rat brain limbic area by sc administration; Inactive; format: functional, organism-based; how it was run: as §2
[6] = molecular target: T1, Dopamine receptor (Rattus norvegicus); test: Effective dose for half-maximal decrease in the accumulation of DOPA in reserpinized rat brain limbic area by sc administration; format: functional, organism-based; how it was run: as §2
Rattus norvegicus [7] = test: Effective dose for half-maximal decrease in the accumulation of 5-hydroxytryptophan (5-HTP) in reserpinized rat brain hemispheral area by po administration; Inactive; format: functional, organism-based; how it was run: as §2
[8] = molecular target: T2, 5-hydroxytryptamine receptor 1A (Rattus norvegicus, UniProt P19327); test: (§3) Binding affinity against 5-hydroxytryptamine 1A receptor in homogenated rat brain tissue, using by [3H]8-OH-DPAT as radioligand; format: tissue-based
T2 sequence (P19327 whole entry): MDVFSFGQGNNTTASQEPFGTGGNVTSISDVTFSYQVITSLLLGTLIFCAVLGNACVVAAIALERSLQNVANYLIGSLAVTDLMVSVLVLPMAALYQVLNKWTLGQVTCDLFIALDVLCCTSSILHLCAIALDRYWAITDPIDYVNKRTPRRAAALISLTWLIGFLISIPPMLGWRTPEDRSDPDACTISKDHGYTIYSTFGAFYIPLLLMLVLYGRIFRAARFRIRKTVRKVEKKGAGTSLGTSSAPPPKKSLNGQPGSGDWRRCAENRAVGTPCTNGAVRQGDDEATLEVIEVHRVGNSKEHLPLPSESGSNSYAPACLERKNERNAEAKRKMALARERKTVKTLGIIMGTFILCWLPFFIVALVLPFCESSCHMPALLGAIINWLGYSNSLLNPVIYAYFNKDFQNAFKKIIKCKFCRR
How it was run: (§4)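 Rat brain homogenate was washed and preincubated in 50 mM Tris (pH 8.0) containing NaCl, CaCl2 and MgCl2, plus 10 μM pargyline. Nonspecific binding was defined with 10 μM 5-HT. Six drug concentrations (10⁻⁴-10⁻⁹ M) were tested, triplicate or single run. IC50 came from a semilog plot with linear regression.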

[9] = molecular target: T1, Dopamine receptor (Rattus norvegicus); test: Effective dose for half-maximal decrease in the accumulation of DOPA in reserpinized rat brain hemispheral area by sc administration; Inactive; format: functional, organism-based; how it was run: as §2
[10] = molecular target: T1, Dopamine receptor (Rattus norvegicus); test: Effective dose for half-maximal decrease in the accumulation of DOPA in reserpinized rat brain limbic area by po administration; format: functional, organism-based; how it was run: as §2
Rattus norvegicus [11] = test: post-synaptic agonistic effects by increase in locomotor activity at the dose of 0.08 umol/kg, sc in reserpinized rat; format: functional; how it was run: as §1
[12] = molecular target: T1, Dopamine receptor (Rattus norvegicus); test: Effective dose for half-maximal decrease in the accumulation of DOPA in reserpinized rat brain striatal area by sc administration; format: functional, organism-based; how it was run: as §2
[13] = molecular target: T1, Dopamine receptor (Rattus norvegicus); test: Effective dose for half-maximal decrease in the accumulation of DOPA in reserpinized rat brain striatal area by po administration; format: functional, organism-based; how it was run: as §2
Rattus norvegicus [14] = test: Effective dose for half-maximal decrease in the accumulation of 5-hydroxytryptophan (5-HTP) in reserpinized rat brain limbic area by po administration; Inactive; format: functional, organism-based; how it was run: as §2
[15] = Effective dose for half-maximal decrease in the accumulation of 5-hydroxytryptophan (5-HTP) in reserpinized rat brain hemispheral area by sc administration; format: functional; how it was run: as §2
[16] = molecular target: T1, Dopamine receptor (Rattus norvegicus); test: Effective dose for half-maximal decrease in the accumulation of DOPA in reserpinized rat brain hemispheral area by po administration; Inactive; format: functional, organism-based; how it was run: as §2
[17] = Effective dose for half-maximal decrease in the accumulation of 5-hydroxytryptophan (5-HTP) in reserpinized rat brain striatal area by po administration; format: functional; how it was run: as §2
[18] = Effective dose for half-maximal decrease in the accumulation of 5-hydroxytryptophan (5-HTP) in reserpinized rat brain limbic area by sc administration; format: functional; how it was run: as §2
D(2) dopamine receptor = D(2) dopamine receptor (Rattus norvegicus, UniProt P61169); test: Binding affinity against dopamine receptor D2 in homogenated rat brain tissue, using by [3H]spiperone as radioligand; format: tissue-based
D(2) dopamine receptor, sequence (P61169 whole entry): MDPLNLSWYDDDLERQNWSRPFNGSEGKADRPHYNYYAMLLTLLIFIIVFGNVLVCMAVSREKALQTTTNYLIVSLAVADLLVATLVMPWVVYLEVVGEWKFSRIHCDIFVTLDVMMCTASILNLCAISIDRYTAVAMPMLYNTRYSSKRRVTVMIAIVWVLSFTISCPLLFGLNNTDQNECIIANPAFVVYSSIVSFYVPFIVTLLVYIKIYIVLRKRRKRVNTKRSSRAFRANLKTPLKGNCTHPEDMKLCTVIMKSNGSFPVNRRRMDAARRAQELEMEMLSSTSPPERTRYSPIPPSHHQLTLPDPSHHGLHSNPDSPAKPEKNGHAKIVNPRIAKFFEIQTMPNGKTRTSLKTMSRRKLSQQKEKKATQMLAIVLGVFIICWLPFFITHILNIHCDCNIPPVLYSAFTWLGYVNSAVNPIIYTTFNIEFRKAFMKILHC
How it was run: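 Rat striatal membranes were prepared in 50 mM potassium phosphate (pH 7.4). They were incubated with 0.5 nM [3H]spiperone (3 mg original tissue) for 10 min at 37 °C. Specific binding was defined with 10 μM 6,7-ADTN. Six drug concentrations (10⁻⁴-10⁻⁹ M) were tested, in triplicate or in a single experiment.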

[19] = Effective dose for half-maximal decrease in the accumulation of 5-hydroxytryptophan (5-HTP) in reserpinized rat brain limbic area by po administration; format: functional; how it was run: as §2
[20] = Effective dose for half-maximal decrease in the accumulation of 5-hydroxytryptophan (5-HTP) in reserpinized rat brain striatal area by sc administration; format: functional; how it was run: as §2
[21] = molecular target: T2, 5-hydroxytryptamine receptor 1A; test: as §3; format: tissue-based; remark: listed apart in the source
How it was run: as §4, with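 “pargyline. It was incubated with 1 nM [3H]-8-OH-DPAT (final) for 15 min at 37 °C, then vacuum-filtered and counted by scintillation.” for “pargyline.”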

[22] = Effective dose for half-maximal decrease in the accumulation of 5-hydroxytryptophan (5-HTP) in reserpinized rat brain hemispheral area by po administration; format: functional; how it was run: as §2

## CCCN(CCC)C1CCc2c(O)cccc2C1 (stereo not drawn) [5-OH-DPAT]
Rattus norvegicus [1]
  Behavioral observation: Active
Rattus norvegicus [2]
  ED50: inactive
[3]
  ED50: inactive
[4]
  ED50: 4 µmol/kg
[5]
  ED50: inactive
[6]
  ED50: 0.01 µmol/kg
Rattus norvegicus [7]
  ED50: inactive
[8]
  Ki: 1.04 µM
[9]
  ED50: inactive
[10]
  ED50: 0.7 µmol/kg
Rattus norvegicus [11]
  Counts/30: 60 min
[12]
  ED50: 0.01 µmol/kg
[13]
  ED50: 0.5 µmol/kg
Rattus norvegicus [14]
  ED50: inactive

## CCCN(CCC)C1CCc2cccc(OC)c2C1 (stereo not drawn)
[15]
  ED50: 0.2 µmol/kg
[16]
  ED50: inactive
[17]
  ED50: 3.2 µmol/kg
[18]
  ED50: 0.3 µmol/kg
[3]
  ED50: inactive
[5]
  ED50: inactive
D(2) dopamine receptor
  Ki: 0.16 µM
[9]
  ED50: inactive
[19]
  ED50: 3.2 µmol/kg
[20]
  ED50: 0.3 µmol/kg
[21]
  Ki: 0.01 µM
[10]
  ED50: 5.5 µmol/kg
[22]
  ED50: 2.3 µmol/kg
[13]
  ED50: 12.5 µmol/kg

Reference: ChEMBL document CHEMBL1126882, “Orally active central dopamine and serotonin receptor ligands: 5-, 6-, 7-, and 8-[[trifluoromethyl)sulfonyl]oxy]-2-(di-n-propylamino)tetralins and the formation of active metabolites in vivo” (J Med Chem, 1993)
